In ChEMBL document CHEMBL1148746, “Functional characterization of Tet-AMPA [tetrazolyl-2-amino-3-(3-hydroxy-5-methyl- 4-isoxazolyl)propionic acid] analogues at ionotropic glutamate receptors GluR1-GluR4. The molecular basis for the functional selectivity profile of 2-Bn-Tet-AMPA” (J Med Chem, 2007):

How the values were obtained:
[1] = target: Glutamate receptor 1 (Rattus norvegicus) (UniProt P19490); assay: Agonist activity at GluR1 expressed in HEK293 cells by Fluo-4/Ca2+ assay
[2] = target: Glutamate receptor 3 (Rattus norvegicus) (UniProt P19492); assay: Agonist activity at GluR3 expressed in HEK293 cells by Fluo-4/Ca2+ assay
Glutamate receptor 3 (Rattus norvegicus), sequence (P19492 whole entry, looked up): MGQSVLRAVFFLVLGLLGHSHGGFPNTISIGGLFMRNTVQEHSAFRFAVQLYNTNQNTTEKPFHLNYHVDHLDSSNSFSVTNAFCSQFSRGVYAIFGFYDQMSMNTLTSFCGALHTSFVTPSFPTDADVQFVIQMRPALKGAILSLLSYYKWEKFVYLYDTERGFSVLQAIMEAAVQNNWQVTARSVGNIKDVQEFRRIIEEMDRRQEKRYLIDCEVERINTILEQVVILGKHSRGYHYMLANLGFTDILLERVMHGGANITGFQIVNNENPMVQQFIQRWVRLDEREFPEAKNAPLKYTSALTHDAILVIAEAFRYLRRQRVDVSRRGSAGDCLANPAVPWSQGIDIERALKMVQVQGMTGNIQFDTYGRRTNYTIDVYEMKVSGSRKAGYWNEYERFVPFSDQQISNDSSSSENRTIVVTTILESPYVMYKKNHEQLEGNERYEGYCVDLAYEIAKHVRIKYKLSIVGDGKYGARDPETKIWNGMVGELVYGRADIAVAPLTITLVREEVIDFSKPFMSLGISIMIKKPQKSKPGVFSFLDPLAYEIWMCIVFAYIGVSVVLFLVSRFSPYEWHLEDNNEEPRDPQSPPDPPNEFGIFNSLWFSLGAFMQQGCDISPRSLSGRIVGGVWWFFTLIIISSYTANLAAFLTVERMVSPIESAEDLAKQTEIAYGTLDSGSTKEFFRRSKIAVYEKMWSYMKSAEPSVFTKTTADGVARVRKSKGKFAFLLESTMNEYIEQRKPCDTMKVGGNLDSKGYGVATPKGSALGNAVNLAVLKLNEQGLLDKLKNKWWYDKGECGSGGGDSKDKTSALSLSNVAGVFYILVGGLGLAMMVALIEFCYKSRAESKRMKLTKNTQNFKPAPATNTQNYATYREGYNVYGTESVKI

[3] = target: Glutamate receptor 4 (Rattus norvegicus) (UniProt P19493); assay: Agonist activity at GluR4 expressed in HEK293 cells by Fluo-4/Ca2+ assay
Glutamate receptor 4 (Rattus norvegicus), sequence (P19493 whole entry, looked up): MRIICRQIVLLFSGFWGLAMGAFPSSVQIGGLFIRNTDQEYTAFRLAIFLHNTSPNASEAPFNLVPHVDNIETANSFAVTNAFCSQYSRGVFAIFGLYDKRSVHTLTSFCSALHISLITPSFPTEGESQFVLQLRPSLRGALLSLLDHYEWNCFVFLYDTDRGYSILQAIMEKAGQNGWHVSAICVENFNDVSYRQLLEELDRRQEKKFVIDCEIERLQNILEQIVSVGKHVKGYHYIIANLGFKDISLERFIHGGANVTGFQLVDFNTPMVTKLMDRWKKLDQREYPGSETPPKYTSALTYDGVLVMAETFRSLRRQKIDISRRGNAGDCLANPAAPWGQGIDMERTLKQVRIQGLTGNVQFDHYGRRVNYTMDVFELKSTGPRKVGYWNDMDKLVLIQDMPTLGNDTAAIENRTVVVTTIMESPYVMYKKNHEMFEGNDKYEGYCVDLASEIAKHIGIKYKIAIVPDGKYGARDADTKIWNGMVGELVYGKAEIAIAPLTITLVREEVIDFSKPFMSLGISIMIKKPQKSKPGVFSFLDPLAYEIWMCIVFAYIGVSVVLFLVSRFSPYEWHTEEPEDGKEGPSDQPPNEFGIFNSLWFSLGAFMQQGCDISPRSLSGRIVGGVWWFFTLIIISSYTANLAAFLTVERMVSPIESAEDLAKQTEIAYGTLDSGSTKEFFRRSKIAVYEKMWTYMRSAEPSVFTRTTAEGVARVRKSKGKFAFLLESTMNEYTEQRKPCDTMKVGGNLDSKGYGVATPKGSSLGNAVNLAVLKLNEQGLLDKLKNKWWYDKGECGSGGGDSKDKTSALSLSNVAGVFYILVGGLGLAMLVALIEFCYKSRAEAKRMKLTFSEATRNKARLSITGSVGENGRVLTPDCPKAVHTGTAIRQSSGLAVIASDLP

[4] = target: Glutamate receptor 2 (Rattus norvegicus) (UniProt P19491); assay: Agonist activity at GluR2Q expressed in HEK293 cells by Fluo-4/Ca2+ assay
Glutamate receptor 2 (Rattus norvegicus), sequence (P19491 whole entry, looked up): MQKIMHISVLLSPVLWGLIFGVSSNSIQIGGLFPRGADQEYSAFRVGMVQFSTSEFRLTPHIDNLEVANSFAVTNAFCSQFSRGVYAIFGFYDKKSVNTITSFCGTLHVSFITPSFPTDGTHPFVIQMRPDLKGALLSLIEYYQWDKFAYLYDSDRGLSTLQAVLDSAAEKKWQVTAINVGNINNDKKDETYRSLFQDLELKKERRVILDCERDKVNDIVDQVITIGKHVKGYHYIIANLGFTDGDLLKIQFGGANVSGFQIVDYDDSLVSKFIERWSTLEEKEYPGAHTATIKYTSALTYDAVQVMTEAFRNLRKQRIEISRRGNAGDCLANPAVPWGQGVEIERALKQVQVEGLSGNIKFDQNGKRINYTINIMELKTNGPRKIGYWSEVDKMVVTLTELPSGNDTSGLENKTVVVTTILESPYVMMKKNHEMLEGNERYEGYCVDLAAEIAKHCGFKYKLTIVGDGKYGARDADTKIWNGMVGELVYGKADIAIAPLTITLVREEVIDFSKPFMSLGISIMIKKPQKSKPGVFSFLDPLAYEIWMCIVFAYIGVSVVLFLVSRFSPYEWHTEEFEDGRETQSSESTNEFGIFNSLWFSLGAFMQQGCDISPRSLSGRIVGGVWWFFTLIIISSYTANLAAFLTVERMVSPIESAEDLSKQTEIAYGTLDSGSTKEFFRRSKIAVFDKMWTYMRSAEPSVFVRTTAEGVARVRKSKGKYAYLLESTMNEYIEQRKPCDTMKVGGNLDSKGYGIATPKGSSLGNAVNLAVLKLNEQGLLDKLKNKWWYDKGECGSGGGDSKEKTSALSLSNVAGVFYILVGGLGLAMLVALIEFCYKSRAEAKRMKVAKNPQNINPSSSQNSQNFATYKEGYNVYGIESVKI

[5] = target: Glutamate receptor 1 (Rattus norvegicus) (UniProt P19490); assay: Agonist activity at GluR1 expressed in HEK293 cells relative to S-Glutamate by Fluo-4/Ca2+ assay
[6] = target: Glutamate receptor 3 (Rattus norvegicus) (UniProt P19492); assay: Agonist activity at GluR3 expressed in HEK293 cells relative to S-Glutamate by Fluo-4/Ca2+ assay
[7] = target: Glutamate receptor 4 (Rattus norvegicus) (UniProt P19493); assay: Agonist activity at GluR4 expressed in HEK293 cells relative to S-Glutamate by Fluo-4/Ca2+ assay
[8] = Agonist activity at GluR1 M686V/I687 mutant expressed in HEK293 cells by Fluo-4/Ca2+ assay; format: functional, cell-based; conditions: Homo sapiens
Outline: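 Rat GluR1i mutants, cDNA sequence-verified, transiently transfected into HEK293 cells and kept 2-3 weeks under 3 mg/mL G-418 selection to make polyclonal cells. Cells were plated 16-24 h ahead, loaded with Fluo-4/AM for 1 h at 37 °C, then held in HBSS with 20 mM HEPES, 10 mM CaCl2, 2.5 mM probenecid and 100 µM CTZ, pH 7.4. Fluorescence (ex 485/em 520 nm) was read up to 60 s after agonist addition.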

[9] = tested on: Glutamate receptor 1 (Homo sapiens), P42261 [D417S,M704V,I705A]; assay: Agonist activity at GluR1 D399S/M686V/I687A mutant expressed in Xenopus oocyte cells relative to S-Glutamate; format: functional, cell-based
Glutamate receptor 1 (Homo sapiens), P42261 [D417S,M704V,I705A], sequence (P42261 whole entry D417S/M704V/I705A): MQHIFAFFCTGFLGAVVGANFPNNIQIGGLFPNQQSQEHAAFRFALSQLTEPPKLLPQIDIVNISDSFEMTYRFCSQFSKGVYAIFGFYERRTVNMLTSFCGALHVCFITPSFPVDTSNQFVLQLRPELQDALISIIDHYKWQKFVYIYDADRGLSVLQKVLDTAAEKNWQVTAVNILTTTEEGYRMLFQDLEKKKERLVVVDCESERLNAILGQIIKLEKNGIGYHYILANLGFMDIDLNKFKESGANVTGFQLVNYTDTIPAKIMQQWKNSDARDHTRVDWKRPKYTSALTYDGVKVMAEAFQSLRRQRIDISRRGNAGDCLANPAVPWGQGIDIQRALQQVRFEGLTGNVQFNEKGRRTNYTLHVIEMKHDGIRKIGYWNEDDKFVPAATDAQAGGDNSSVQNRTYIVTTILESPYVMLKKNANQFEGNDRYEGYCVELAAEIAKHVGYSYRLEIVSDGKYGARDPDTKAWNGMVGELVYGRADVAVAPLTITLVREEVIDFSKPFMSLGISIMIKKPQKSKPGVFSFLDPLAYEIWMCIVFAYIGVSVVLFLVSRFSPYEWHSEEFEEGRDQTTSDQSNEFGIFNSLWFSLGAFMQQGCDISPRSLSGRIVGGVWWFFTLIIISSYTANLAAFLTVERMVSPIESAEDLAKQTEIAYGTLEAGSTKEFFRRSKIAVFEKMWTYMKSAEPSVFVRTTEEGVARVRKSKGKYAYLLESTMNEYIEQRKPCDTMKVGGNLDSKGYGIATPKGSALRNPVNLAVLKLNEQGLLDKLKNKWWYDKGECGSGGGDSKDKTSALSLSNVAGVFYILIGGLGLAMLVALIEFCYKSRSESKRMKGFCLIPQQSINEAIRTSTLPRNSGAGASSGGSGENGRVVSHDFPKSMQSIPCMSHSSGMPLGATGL
Outline: (§1)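 Rat GluR1i mutant or GluR4i cRNA expressed in Xenopus oocytes, recorded by two-electrode voltage clamp 2-3 days after injection. Low-Ca2+ Ringer's (115 mM NaCl, 0.1 mM CaCl2, pH 7.5) was used, with 30 s pretreatment and continuous application of 100 µM CTZ. Peak currents were normalized to 1000 µM glutamate + 100 µM CTZ and fitted to the Hill equation; n = 3.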

[10] = target: Glutamate receptor 4 (Homo sapiens) (UniProt P48058); assay: Agonist activity at GluR4 expressed in Xenopus oocyte cells relative to S-Glutamate; format: functional, cell-based
Outline: as §1

Glutamate receptor 1 (Rattus norvegicus), sequence (P19490 whole entry, looked up): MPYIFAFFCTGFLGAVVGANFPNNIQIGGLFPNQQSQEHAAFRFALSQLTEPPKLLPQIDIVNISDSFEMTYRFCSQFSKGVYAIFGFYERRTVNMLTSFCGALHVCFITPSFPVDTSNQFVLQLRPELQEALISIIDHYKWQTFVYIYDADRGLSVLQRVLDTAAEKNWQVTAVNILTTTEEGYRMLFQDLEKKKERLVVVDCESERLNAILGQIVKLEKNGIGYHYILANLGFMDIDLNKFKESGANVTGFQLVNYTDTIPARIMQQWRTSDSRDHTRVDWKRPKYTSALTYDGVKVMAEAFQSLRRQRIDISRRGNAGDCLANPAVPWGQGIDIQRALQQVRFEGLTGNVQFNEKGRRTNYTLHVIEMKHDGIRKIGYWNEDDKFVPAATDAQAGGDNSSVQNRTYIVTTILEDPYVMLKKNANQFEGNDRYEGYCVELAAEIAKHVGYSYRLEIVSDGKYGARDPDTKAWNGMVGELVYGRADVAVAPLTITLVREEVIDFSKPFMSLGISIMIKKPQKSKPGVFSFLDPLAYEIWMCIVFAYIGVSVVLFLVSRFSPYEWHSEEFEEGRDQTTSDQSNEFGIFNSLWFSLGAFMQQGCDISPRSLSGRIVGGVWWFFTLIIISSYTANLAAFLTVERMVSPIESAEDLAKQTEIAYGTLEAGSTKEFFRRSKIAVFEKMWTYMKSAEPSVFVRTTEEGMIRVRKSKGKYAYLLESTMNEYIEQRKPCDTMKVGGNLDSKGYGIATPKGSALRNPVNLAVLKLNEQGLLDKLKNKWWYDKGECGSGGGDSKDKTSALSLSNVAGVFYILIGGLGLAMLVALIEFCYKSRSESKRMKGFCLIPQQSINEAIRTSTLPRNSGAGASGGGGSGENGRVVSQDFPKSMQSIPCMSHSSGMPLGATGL

EC50 [1] [µM] | EC50 ([2]; read-out: EC50) [µM] | EC50 ([3]; read-out: EC50) [µM] | EC50 [4] [µM] | RUmax [5] [%] | RUmax [6] [%] | RUmax [7] [%] | EC50 ([2]; read-out: Log EC50 (converted)) [µM] | EC50 ([3]; read-out: Log EC50 (converted)) [µM] | EC50 ([8]; read-out: EC50) [µM] | RUmax [9] [%] | RUmax [10] [%] | EC50 ([8]; read-out: Log EC50 (converted)) [µM] | Structure (SMILES)
550 | 700 | 160 | 1000 | 73 | 73 | 83 |  |  |  |  |  |  | CC(C)n1nnc(-c2onc(O)c2CC(N)C(=O)O)n1 (racemic)
> 3000 | > 3000 | 3000 | > 3000 |  | 22 | 79 |  |  |  |  |  |  | Cn1nnnc1-c1onc(O)c1CC(N)C(=O)O (racemic)
42 | 18 | 4 | 52 |  |  |  | 15.8 |  |  |  |  |  | CCn1nnc(-c2o[nH]c(=O)c2CC(N)C(=O)O)n1 (racemic)
480 | 450 | 79 | 830 | 82 | 85 | 97 | 398 | 63.1 |  |  |  |  | CCCn1nnc(-c2onc(O)c2CC(N)C(=O)O)n1 (racemic)
 |  |  |  |  |  |  |  |  | 500 | 60 | 63 |  | NC(Cc1c(O)noc1-c1nnn(Cc2ccccc2)n1)C(=O)O (racemic)
 |  |  |  | 83 | 95 | 94 |  |  |  |  |  |  | CCn1nnc(-c2onc(O)c2CC(N)C(=O)O)n1 (racemic)
 |  |  |  |  |  |  |  |  | 76 |  |  | 79.4 | N[C@@H](CCC(=O)O)C(=O)O [GLUTAMIC ACID]
